# Experimental data published in ChEMBL document CHEMBL1123671, “1-Aryl-2-(aminomethyl)cyclopropanecarboxylic acid derivatives. A new series of potential antidepressants” (J Med Chem, 1987).
# Test system: Mus musculus
# Assay: Potentiation of 5-hydroxytryptophan-induced head twitch in mice after oral administration
# Assay type: functional
# Settings: not given
row,Structure (SMILES),ED50 [mg/kg]
1,CCCOC(=O)[C@@]1(c2ccccc2)CC1CN(C)C.O=C(O)/C=C/C(=O)O (some centres undefined),> 100
2,CN(C)CCCN1c2ccccc2CCc2ccc(Cl)cc21 [CLOMIPRAMINE],37
3,CCN(CC)C(=O)[C@]1(c2ccc(Cl)cc2)CC1CN.Cl (some centres undefined),> 100
4,CCNC(=O)[C@@]1(c2ccccc2)CC1CN.O=C(O)C(=O)O (some centres undefined),> 100
5,CCN(CC)C(=O)[C@]1(c2ccccc2)C[C@H]1CN.Cl,> 100
6,CCN(CC)C(=O)[C@]1(c2cccc(Cl)c2)CC1CN.Cl (some centres undefined),> 10
7,CC(C)OC(=O)[C@@]1(c2ccccc2)CC1CN.Cl (some centres undefined),54
8,CCN(CC)C(=O)[C@@]1(c2ccccc2)CC1CNC.O=C(O)C(=O)O (some centres undefined),> 100
9,NCC1C[C@@]1(C(=O)N1CCCC1)c1ccccc1.O=C(O)C(=O)O (some centres undefined),> 100
10,CCOC(=O)[C@@]1(c2ccc(Cl)cc2)CC1CN(C)C.Cl (some centres undefined),35
11,CC(C)OC(=O)[C@@]1(c2ccc(Cl)cc2)CC1CN.Cl (some centres undefined),50
12,CCN(CC)C(=O)[C@]1(c2ccc(F)cc2)CC1CN.Cl (some centres undefined),50
13,Cl.NCC1C[C@@]1(C(=O)O)c1ccccc1 (some centres undefined),> 100
14,CC(C)N(C(=O)[C@@]1(c2ccccc2)CC1CN)C(C)C.Cl (some centres undefined),> 30
15,CCCCCCN(CCCCCC)C(=O)[C@@]1(c2ccccc2)CC1CN.O=C(O)C(=O)O (some centres undefined),> 1000
16,CCOC(=O)[C@@]1(c2ccccc2)CC1CN(C)CCc1ccccc1.Cl (some centres undefined),> 30
17,CNCCCN1c2ccccc2CCc2ccccc21 [DESIPRAMINE],> 100
18,CCCCN(CCCC)C(=O)[C@@]1(c2ccccc2)CC1CN.O=C(O)C(=O)O (some centres undefined),> 100

# Test system: not listed separately
# Assay: Ability to kill 50% of the animals after 24h, when administered perorally
# Assay type: ADME, organism-based
# Settings: mouse, in vivo, po
row,Structure (SMILES),LD50 at 24 h [mg/kg]
1,CCCOC(=O)[C@@]1(c2ccccc2)CC1CN(C)C.O=C(O)/C=C/C(=O)O (some centres undefined),562
2,CN(C)CCCN1c2ccccc2CCc2ccc(Cl)cc21 [CLOMIPRAMINE],556
3,CCN(CC)C(=O)[C@]1(c2ccc(Cl)cc2)CC1CN.Cl (some centres undefined),422
4,CCNC(=O)[C@@]1(c2ccccc2)CC1CN.O=C(O)C(=O)O (some centres undefined),316
5,CCN(CC)C(=O)[C@]1(c2ccccc2)C[C@H]1CN.Cl,237
6,CCN(CC)C(=O)[C@]1(c2cccc(Cl)c2)CC1CN.Cl (some centres undefined),100
7,CC(C)OC(=O)[C@@]1(c2ccccc2)CC1CN.Cl (some centres undefined),100
8,CCN(CC)C(=O)[C@@]1(c2ccccc2)CC1CNC.O=C(O)C(=O)O (some centres undefined),316
9,NCC1C[C@@]1(C(=O)N1CCCC1)c1ccccc1.O=C(O)C(=O)O (some centres undefined),562
10,CCOC(=O)[C@@]1(c2ccc(Cl)cc2)CC1CN(C)C.Cl (some centres undefined),422
11,CC(C)OC(=O)[C@@]1(c2ccc(Cl)cc2)CC1CN.Cl (some centres undefined),255
12,CCN(CC)C(=O)[C@]1(c2ccc(F)cc2)CC1CN.Cl (some centres undefined),422
13,Cl.NCC1C[C@@]1(C(=O)O)c1ccccc1 (some centres undefined),> 1000
14,CC(C)N(C(=O)[C@@]1(c2ccccc2)CC1CN)C(C)C.Cl (some centres undefined),100
15,CCOC(=O)[C@@]1(c2ccccc2)CC1CN(C)CCc1ccccc1.Cl (some centres undefined),1000
16,CNCCCN1c2ccccc2CCc2ccccc21 [DESIPRAMINE],572
17,CCCCN(CCCC)C(=O)[C@@]1(c2ccccc2)CC1CN.O=C(O)C(=O)O (some centres undefined),562

# Species on record: Mus musculus
# Assay: % increase of the diameter of the test pupil (% mydriasis) in comparison with that of the control pupil.
# Assay type: functional, organism-based
# Settings: not given
# Summary of the method: (§1)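 One drop (0.1 mL) of a 1% aqueous solution instilled into the left eye of 10 mice; right eye as untreated control. Both pupil diameters measured by ocular micrometer; mean mydriasis given as percent increase of test pupil diameter over control pupil.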
row,Structure (SMILES),Mydriasis
1,CCNC(=O)[C@@]1(c2ccccc2)CC1CN.O=C(O)C(=O)O (some centres undefined),Not significant
2,CCN(CC)C(=O)[C@]1(c2ccccc2)C[C@H]1CN.Cl,Not significant
3,CCN(CC)C(=O)[C@]1(c2cccc(Cl)c2)CC1CN.Cl (some centres undefined),Not significant
4,CCN(CC)C(=O)[C@@]1(c2ccccc2)CC1CNC.O=C(O)C(=O)O (some centres undefined),Not significant
5,CCN(CC)C(=O)[C@]1(c2ccc(F)cc2)CC1CN.Cl (some centres undefined),Not significant
6,Cl.NCC1C[C@@]1(C(=O)O)c1ccccc1 (some centres undefined),Not significant
7,CC(C)N(C(=O)[C@@]1(c2ccccc2)CC1CN)C(C)C.Cl (some centres undefined),Not significant
8,CCCCCCN(CCCCCC)C(=O)[C@@]1(c2ccccc2)CC1CN.O=C(O)C(=O)O (some centres undefined),Not significant
9,CCCCN(CCCC)C(=O)[C@@]1(c2ccccc2)CC1CN.O=C(O)C(=O)O (some centres undefined),Not significant

# Test system: Mus musculus
# Assay: Ability to kill 50% of the animals (administered orally), after sublethal dose of yohimbine (25 mg/Kg) when given subcutaneously.
# Assay type: functional
# Settings: not given
row,Structure (SMILES),ED50 [mg/kg]
1,CCCOC(=O)[C@@]1(c2ccccc2)CC1CN(C)C.O=C(O)/C=C/C(=O)O (some centres undefined),25
2,CN(C)CCCN1c2ccccc2CCc2ccc(Cl)cc21 [CLOMIPRAMINE],5
3,CCN(CC)C(=O)[C@]1(c2ccc(Cl)cc2)CC1CN.Cl (some centres undefined),3
4,CCNC(=O)[C@@]1(c2ccccc2)CC1CN.O=C(O)C(=O)O (some centres undefined),19
5,CCN(CC)C(=O)[C@]1(c2ccccc2)C[C@H]1CN.Cl,0.5
6,CCN(CC)C(=O)[C@]1(c2cccc(Cl)c2)CC1CN.Cl (some centres undefined),3
7,CC(C)OC(=O)[C@@]1(c2ccccc2)CC1CN.Cl (some centres undefined),18
8,CCN(CC)C(=O)[C@@]1(c2ccccc2)CC1CNC.O=C(O)C(=O)O (some centres undefined),4
9,NCC1C[C@@]1(C(=O)N1CCCC1)c1ccccc1.O=C(O)C(=O)O (some centres undefined),48
10,CCOC(=O)[C@@]1(c2ccc(Cl)cc2)CC1CN(C)C.Cl (some centres undefined),2
11,CC(C)OC(=O)[C@@]1(c2ccc(Cl)cc2)CC1CN.Cl (some centres undefined),2
12,CCN(CC)C(=O)[C@]1(c2ccc(F)cc2)CC1CN.Cl (some centres undefined),5
13,Cl.NCC1C[C@@]1(C(=O)O)c1ccccc1 (some centres undefined),> 100
14,CC(C)N(C(=O)[C@@]1(c2ccccc2)CC1CN)C(C)C.Cl (some centres undefined),15
15,CCCCCCN(CCCCCC)C(=O)[C@@]1(c2ccccc2)CC1CN.O=C(O)C(=O)O (some centres undefined),> 100
16,CCOC(=O)[C@@]1(c2ccccc2)CC1CN(C)CCc1ccccc1.Cl (some centres undefined),15
17,CNCCCN1c2ccccc2CCc2ccccc21 [DESIPRAMINE],2
18,CCCCN(CCCC)C(=O)[C@@]1(c2ccccc2)CC1CN.O=C(O)C(=O)O (some centres undefined),> 100

# Test system: Mus musculus
# Assay: Compound was tested for its ability to kill 50% of the animals after 24h, when administered perorally
# Assay type: functional
# Settings: po
row,Structure (SMILES),LD50 [mg/kg]
1,CCCCCCN(CCCCCC)C(=O)[C@@]1(c2ccccc2)CC1CN.O=C(O)C(=O)O (some centres undefined),> 1000

# Species on record: Mus musculus
# Assay: Percent increase of the diameter of the test pupil (% mydriasis) in comparison with that of the control pupil.
# Assay type: functional
# Settings: not given
# Summary of the method: as §1
row,Structure (SMILES),Mydriasis [%]
1,CCCOC(=O)[C@@]1(c2ccccc2)CC1CN(C)C.O=C(O)/C=C/C(=O)O (some centres undefined),55
2,CN(C)CCCN1c2ccccc2CCc2ccc(Cl)cc21 [CLOMIPRAMINE],38
3,CCN(CC)C(=O)[C@]1(c2ccc(Cl)cc2)CC1CN.Cl (some centres undefined),11
4,CC(C)OC(=O)[C@@]1(c2ccccc2)CC1CN.Cl (some centres undefined),20
5,NCC1C[C@@]1(C(=O)N1CCCC1)c1ccccc1.O=C(O)C(=O)O (some centres undefined),12
6,CCOC(=O)[C@@]1(c2ccc(Cl)cc2)CC1CN(C)C.Cl (some centres undefined),24
7,CC(C)OC(=O)[C@@]1(c2ccc(Cl)cc2)CC1CN.Cl (some centres undefined),23
8,CCOC(=O)[C@@]1(c2ccccc2)CC1CN(C)CCc1ccccc1.Cl (some centres undefined),30
9,CNCCCN1c2ccccc2CCc2ccccc21 [DESIPRAMINE],46

# Test system: Mus musculus
# Assay: Antagonism of tetrabenazine-induced ptosis in mice was evaluated after oral administration
# Assay type: functional
# Settings: not given
# Summary of the method: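 Mice dosed orally at various doses (highest 30 mg/kg) 30 min before tetrabenazine 40 mg/kg ip. Blepharoptosis scored 0–2 thirty minutes after tetrabenazine. Group score sums expressed as percentage.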
row,Structure (SMILES),ED50 [mg/kg]
1,CCCOC(=O)[C@@]1(c2ccccc2)CC1CN(C)C.O=C(O)/C=C/C(=O)O (some centres undefined),30
2,CN(C)CCCN1c2ccccc2CCc2ccc(Cl)cc21 [CLOMIPRAMINE],9
3,CCN(CC)C(=O)[C@]1(c2ccc(Cl)cc2)CC1CN.Cl (some centres undefined),9
4,CCNC(=O)[C@@]1(c2ccccc2)CC1CN.O=C(O)C(=O)O (some centres undefined),> 30
5,CCN(CC)C(=O)[C@]1(c2ccccc2)C[C@H]1CN.Cl,0.5
6,CCN(CC)C(=O)[C@]1(c2cccc(Cl)c2)CC1CN.Cl (some centres undefined),0.9
7,CCN(CC)C(=O)[C@@]1(c2ccccc2)CC1CNC.O=C(O)C(=O)O (some centres undefined),13
8,NCC1C[C@@]1(C(=O)N1CCCC1)c1ccccc1.O=C(O)C(=O)O (some centres undefined),20
9,CCOC(=O)[C@@]1(c2ccc(Cl)cc2)CC1CN(C)C.Cl (some centres undefined),6
10,CC(C)OC(=O)[C@@]1(c2ccc(Cl)cc2)CC1CN.Cl (some centres undefined),8
11,CCN(CC)C(=O)[C@]1(c2ccc(F)cc2)CC1CN.Cl (some centres undefined),10
12,Cl.NCC1C[C@@]1(C(=O)O)c1ccccc1 (some centres undefined),> 30
13,CC(C)N(C(=O)[C@@]1(c2ccccc2)CC1CN)C(C)C.Cl (some centres undefined),30
14,CCCCCCN(CCCCCC)C(=O)[C@@]1(c2ccccc2)CC1CN.O=C(O)C(=O)O (some centres undefined),> 30
15,CCOC(=O)[C@@]1(c2ccccc2)CC1CN(C)CCc1ccccc1.Cl (some centres undefined),> 30
16,CNCCCN1c2ccccc2CCc2ccccc21 [DESIPRAMINE],3
17,CCCCN(CCCC)C(=O)[C@@]1(c2ccccc2)CC1CN.O=C(O)C(=O)O (some centres undefined),> 30
